Experimental findings from ChEMBL document CHEMBL4513216, “Probing the Open Global Health Chemical Diversity Library for Multistage-Active Starting Points for Next-Generation Antimalarials” (ACS Infect Dis, 2020) are described below.

This data set in a line: Toxicity liver stage against HepG2, at 10uM. The data set is classed as cell-based. The arrangement: test concentration 10 uM, cell line HepG2-A16-CD81EGFP. Conditions: human, HepG2-A16-CD81EGFP cells; read-out: INHIBITION
The essentials: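 Uninfected HepG2-A16-CD81EGFP cells, 3 × 10^3 per well, 1536-well, plated on prespotted compound at 10 μM final, parasite-free screening media added to match infected plates; puromycin 10 μM positive, DMSO 0.5% negative; run in parallel with 48 h PbLuc assay at 37 °C, 5% CO2; viability by CellTiter-Glo luminescence, normalized to controls.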

As for `N#Cc1ccc(F)c(CSCCN2CCOCC2)c1`, the cytotoxicity at 10 µM is -5.71%.

Take `O=C1CO[C@H]2CN(S(=O)(=O)c3ccccc3)C[C@H]2N1Cc1ccccn1`: the cytotoxicity at 10 µM was -1.11%.

With `Cc1ccc(C(=O)NCCCN(C)S(C)(=O)=O)cc1-n1cccc1`, the cytotoxicity at 10 µM was -8.71%.

Regarding `O=C(CN1CCOC(Cn2cncn2)C1)NC(C1CC1)C1CC1` (stereo not given), the cytotoxicity at 10 µM is -49.5%.

With `CSc1ncc(C(=O)N2CCC(O)(CN3CCOCC3)C(C)(C)C2)cn1` (stereo not given), the cytotoxicity at 10 µM is -2.16%.

For the compound `Cc1cc(C(=O)N2CCCCC2)ccc1NS(C)(=O)=O`, the cytotoxicity at 10 µM was -1.4%.

As to `Cc1nc(-c2ccc(C(=O)O)cc2)cc(C2CCN(C(C)C)C2)n1` (stereo not given), the cytotoxicity at 10 µM turned out to be 6.62%.

Take `CCn1c(C)nnc1CN(C)C1CCN(CC2CCC2)C1` (stereo not given): the cytotoxicity at 10 µM is -11.5%.

Consider `COC1CCN(C(=O)Cc2csc(-c3ccc(F)cc3)n2)CC1`, for which the cytotoxicity at 10 µM was -6.16%.

Take `O=C(NCc1ccccc1CO)C1COc2ccccc21` (stereo not given): the cytotoxicity at 10 µM came to 12.3%.

As to `CC(C)c1nnc2sc(CC3CCS(=O)(=O)CC3)nn12`, the cytotoxicity at 10 µM turned out to be 4.62%.

As for `CC(=O)N(Cc1ncc(C)o1)C1CCN(Cc2noc(C)n2)C1` (stereo not given), the cytotoxicity at 10 µM was 0%.

As for `Cc1cc(CN2CC[C@H]3C[C@@H](c4nc(C5CC5)cs4)O[C@@H]3C2)no1`, the cytotoxicity at 10 µM was -104%.

With `CC(C)(NC(=O)c1cnc(C(C)(C)C)s1)C(N)=O`, the cytotoxicity at 10 µM is -4.04%.

As for `CN(C)CCNC(=O)c1cc2n(n1)CCN(C(=O)c1ccco1)C2`, the cytotoxicity at 10 µM worked out at 2.52%.

For the compound `CC(C)C(C)NC(=O)Nc1ccc(CC(N)=O)cc1` (stereo not given), the cytotoxicity at 10 µM was -3.36%.

`CC(NC(=O)c1cc(=O)n(C)c(=O)n1C)c1ccccc1-n1cccn1` (stereo not given): the cytotoxicity at 10 µM is -9.47%.

Consider `O=C(NCc1ccc(Cl)s1)c1cc(CN2CCCC(O)C2)on1` (stereo not given), for which the cytotoxicity at 10 µM is -52.3%.

Consider `OCCOCCN1CCCC1c1cccc(Cl)c1` (stereo not given), for which the cytotoxicity at 10 µM is -1.78%.

`CCS(=O)(=O)N1CCc2ccc(NC(=O)Nc3ccc(F)cc3F)cc21`: the cytotoxicity at 10 µM is 51.2%.

For `COc1c(C(=O)NCc2cccnc2)nnn1Cc1ccccc1`, the cytotoxicity at 10 µM was 12.5%.

`CC(C)C(NC(=O)c1ccccc1)C(=O)N1CCC2(CC1)OCCO2` (stereo not given): the cytotoxicity at 10 µM stood at 5.44%.

`Cc1cnc(CN(C)C2CCN(Cc3nc4c(F)cccc4[nH]3)C2)o1` (stereo not given): the cytotoxicity at 10 µM worked out at 2.53%.

On to `COc1ccccc1CN1C[C@@H]2CN(Cc3cccnc3)CCO[C@@H]2C1`, for which the cytotoxicity at 10 µM amounted to 12.3%.

Take `Cc1cc(C(=O)NCc2ccc(N3CCN(C)CC3)nc2)c(C)s1`: the cytotoxicity at 10 µM is -8.74%.

`Cc1csc(CNC(=O)NCCc2ccc3c(c2)OCCO3)n1`: the cytotoxicity at 10 µM is 4.74%.

For the compound `CCc1nc(C2CCCN(C(=O)NCCOC)C2)no1` (stereo not given), the cytotoxicity at 10 µM was -0.775%.

As to `Cc1cc(F)c(S(=O)(=O)NCCCN2CCC(O)CC2)cc1F`, the cytotoxicity at 10 µM was -25.9%.

As to `CC1CCCCN1C1CN(c2ccnc(C(=O)NCc3ccco3)c2)C1` (stereo not given), the cytotoxicity at 10 µM was determined as 2.29%.

On to `CN(C)c1ncc(-c2cc(C(=O)NC(C)(C)CO)n(CC3CC3)c2)cn1`, for which the cytotoxicity at 10 µM was -13.4%.

Regarding `COc1coc(CN2CCCC(CCc3ccc(F)cc3)C2)cc1=O` (stereo not given), the cytotoxicity at 10 µM came to 2.16%.

With `CCn1ncc(S(=O)(=O)N[C@@H]2CC[C@@H](n3ccnc3C)[C@@H]2O)c1C`, the cytotoxicity at 10 µM came to 3.65%.

For `CNS(=O)(=O)CC(=O)N(Cc1ccsc1)c1ccccc1`, the cytotoxicity at 10 µM was -2.4%.

With `Cc1noc(C)c1CCC(=O)N1CCn2cccc2C1C` (stereo not given), the cytotoxicity at 10 µM is -0.376%.

Consider `CCOc1ccc2[nH]c(=O)c(CN3CCC(n4cnnc4)CC3)cc2c1`, for which the cytotoxicity at 10 µM is -0.966%.

In the case of `Nc1nc2c(c(N3CCCC(OCc4ccccn4)C3)n1)CCNCC2` (stereo not given), the cytotoxicity at 10 µM is -11.4%.

Turning to `OCCCNc1cccc(COC2CCCCC2)c1`, the cytotoxicity at 10 µM was -0.23%.

In the case of `COc1ccccc1CCN[C@@H]1c2ccccc2C2(CCNCC2)[C@H]1O`, the cytotoxicity at 10 µM was determined as 5.79%.

With `CN1CCCC1(CCCc1cccnc1)C(=O)NCc1nccn1C` (stereo not given), the cytotoxicity at 10 µM is 0.732%.

Turning to `Cc1cn2c(n1)CCC(NC(=O)CCn1cncn1)C2` (stereo not given), the cytotoxicity at 10 µM is -5.72%.

Consider `Cc1ccc(C(=O)N2CCC3(CC2)CC(N2CCCC2)C3)cc1`, for which the cytotoxicity at 10 µM was -0.77%.

Consider `COCCN1C[C@H]2CN(Cc3cccc(OC(F)(F)F)c3)CCN2C1=O`, for which the cytotoxicity at 10 µM was found to be 2.67%.

As for `O=C1CN(C(=O)C2CCCCC2)CC(O)CN1Cc1ccco1` (stereo not given), the cytotoxicity at 10 µM is -2.67%.

Consider `Cc1cc(C)n(C2CN(CC(=O)NC3CCS(=O)(=O)C3)C2)n1` (stereo not given), for which the cytotoxicity at 10 µM was -9.41%.

Regarding `CN(Cc1ccc(F)cc1)S(=O)(=O)N1CCOCC1`, the cytotoxicity at 10 µM is 2.35%.

`Cc1c(I)cccc1C(=O)NCc1nnc[nH]1`: the cytotoxicity at 10 µM is -2.86%.

In the case of `N#Cc1ccc(N2CCN(c3ncccn3)CC2)c(C(F)(F)F)c1`, the cytotoxicity at 10 µM is 36.3%.

As for `Fc1ccccc1CN1C[C@@H](OCc2ccncc2)[C@H]2OCCC[C@H]21`, the cytotoxicity at 10 µM is -4.81%.

On to `CNC(=O)c1ccc2c(c1)C1(CCN(CCOC)CC1)C(=O)N2`, for which the cytotoxicity at 10 µM was -1.92%.

Consider `CCC(O)CN1CCN(C(=O)c2cc3ccccc3n2CC)CC1` (stereo not given), for which the cytotoxicity at 10 µM was -0.579%.

As for `Cc1ccc(CN2CC[C@H]3[C@H]2CC(=O)N3c2ccsc2)o1`, the cytotoxicity at 10 µM was determined as 1.12%.

As to `c1ccc(Cc2nc(CNC3CCC4(CCNCC4)CC3)no2)cc1`, the cytotoxicity at 10 µM is -17%.

Turning to `Cc1cc(N(C)C)nc(N2CCn3c(C)nnc3C2)n1`, the cytotoxicity at 10 µM is -5.14%.

For the compound `CC(NCc1ccccc1Br)c1ccc2[nH]c(=O)[nH]c2c1` (stereo not given), the cytotoxicity at 10 µM is -6.12%.

On to `Cc1[nH]c(C2(N)CCCCC2)nc(=O)c1C`, for which the cytotoxicity at 10 µM is -0.846%.

Turning to `N#Cc1ccccc1CN1CCC(CN2CCOCC2)C1` (stereo not given), the cytotoxicity at 10 µM is -4.5%.

For `CC(=O)N1CCN2C[C@H](CO)[C@@H](c3ccccc3)[C@H]2C1`, the cytotoxicity at 10 µM was found to be 3.54%.

Take `CC1CN(C)c2ccccc2N(C(=O)c2c[nH]c(C(C)C)n2)C1` (stereo not given): the cytotoxicity at 10 µM is 3.61%.

For `COc1ccc(-c2nc(C3CCNCC3)cc3c2ncn3C)cc1`, the cytotoxicity at 10 µM is -124%.

With `O=C(CCc1nnc(-c2ccccc2)o1)N1CCN(CC2CC2)CC1`, the cytotoxicity at 10 µM was -13.7%.

`CCN(C(=O)c1ccc(-c2ccccc2)nc1C)C1CC(=O)NC1=O` (stereo not given): the cytotoxicity at 10 µM was -4.18%.

`COCc1nc(CN2CCC3(CCCO3)CCC2=O)no1` (stereo not given): the cytotoxicity at 10 µM is -10.3%.

Take `CN(C)CCOC1CC2(CCN(c3cnccn3)CC2)c2ccccc21` (stereo not given): the cytotoxicity at 10 µM was -2.69%.

`O=C(c1ccco1)N1CCO[C@@H]2CN(c3ccccc3)CC[C@@H]2C1`: the cytotoxicity at 10 µM is -67.7%.

As to `O=C(NC1CCN(CC2CC2)C1)c1ccc(C(=O)c2cc[nH]c2)cc1` (stereo not given), the cytotoxicity at 10 µM is -6.14%.

Consider `Cc1cccc(C)c1OC1CN(C(=O)C2CCCN(C(=O)N(C)C)C2)C1` (stereo not given), for which the cytotoxicity at 10 µM is -0.545%.

For the compound `N#Cc1ccc(NCC(O)c2ccco2)c(C(F)(F)F)c1` (stereo not given), the cytotoxicity at 10 µM is -31.7%.

For `Cc1noc(C)c1CS(=O)(=O)CC(=O)N1c2ccccc2CC1C` (stereo not given), the cytotoxicity at 10 µM came out at 3.53%.

Turning to `CCc1nc(CN(C)C2CCN(CCc3ccncc3)C2)no1` (stereo not given), the cytotoxicity at 10 µM was -20.2%.

Turning to `COCCCNC(=O)c1cc(C(C)C)nc(N2CCCCCC2)n1`, the cytotoxicity at 10 µM was found to be 9.15%.
